Reference: ChEMBL document CHEMBL1140003, “Bivalent ligand approach on 4-[2-(3-methoxyphenyl)ethyl]-1-(2-methoxyphenyl)piperazine: synthesis and binding affinities for 5-HT(7) and 5-HT(1A) receptors” (Bioorg Med Chem, 2007)

How the values were obtained:
[1] = target: 5-hydroxytryptamine receptor 7 (Rattus norvegicus, UniProt P32305); assay: Displacement of [3H]LSD from rat recombinant 5HT7 receptor expressed in HEK293 cells; assay type: cell-based
Procedure, shortened: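 Membranes (30 µg) incubated 60 min at 37 °C with 2.5 nM [3H]LSD and 6–9 test concentrations in 50 mM Tris, 10 mM MgCl2, 0.5 mM EDTA, pH 7.4. Stopped by GF/A filtration (0.5% PEI pre-soak), cold-buffer washes; nonspecific binding defined by 10 µM 5-CT. Ki by nonlinear curve fit and Cheng–Prusoff; mean ± SEM of three experiments in triplicate.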

[2] = target: 5-hydroxytryptamine receptor 1A (Homo sapiens) (UniProt P08908); assay: Displacement of [3H]-8-OH-DPAT from human recombinant 5HT1A receptor expressed in HEK293 cells
5-hydroxytryptamine receptor 1A (Homo sapiens), sequence (P08908 whole entry, looked up): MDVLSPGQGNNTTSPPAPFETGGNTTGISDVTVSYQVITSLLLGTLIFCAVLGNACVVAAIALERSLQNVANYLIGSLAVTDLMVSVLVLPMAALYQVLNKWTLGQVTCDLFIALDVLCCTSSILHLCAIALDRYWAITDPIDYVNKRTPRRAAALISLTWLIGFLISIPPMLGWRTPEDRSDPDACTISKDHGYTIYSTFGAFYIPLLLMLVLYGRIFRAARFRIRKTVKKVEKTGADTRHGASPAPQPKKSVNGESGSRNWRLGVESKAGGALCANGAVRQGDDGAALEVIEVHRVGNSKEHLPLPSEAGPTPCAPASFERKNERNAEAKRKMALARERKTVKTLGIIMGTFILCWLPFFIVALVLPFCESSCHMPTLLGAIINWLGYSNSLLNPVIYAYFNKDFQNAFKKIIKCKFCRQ

5-hydroxytryptamine receptor 7, sequence (P32305 whole entry): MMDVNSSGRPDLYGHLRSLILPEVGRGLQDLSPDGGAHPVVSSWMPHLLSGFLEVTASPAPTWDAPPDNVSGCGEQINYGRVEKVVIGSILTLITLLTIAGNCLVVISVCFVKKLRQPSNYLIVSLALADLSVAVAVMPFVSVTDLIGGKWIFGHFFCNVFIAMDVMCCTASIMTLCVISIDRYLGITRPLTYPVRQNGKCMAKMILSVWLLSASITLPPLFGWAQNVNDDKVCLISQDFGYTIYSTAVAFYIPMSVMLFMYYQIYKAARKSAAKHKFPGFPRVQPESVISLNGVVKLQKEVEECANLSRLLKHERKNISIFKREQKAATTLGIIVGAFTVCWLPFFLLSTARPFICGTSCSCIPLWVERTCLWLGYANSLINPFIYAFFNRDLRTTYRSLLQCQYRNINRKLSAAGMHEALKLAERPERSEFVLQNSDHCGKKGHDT

Row | Ki [1] [µM] | Ki [2] [µM] | Compound
1 | 0.025 | 0.0056 | COc1ccccc1N1CCN(CCc2cccc(OCCCOc3cccc(CCN4CCN(c5ccccc5OC)CC4)c3)c2)CC1
2 | 0.0411 | 0.0022 | COc1ccccc1N1CCN(CCc2cccc(OCCOc3cccc(CCN4CCN(c5ccccc5OC)CC4)c3)c2)CC1
3 | 0.573 | 0.0048 | COc1ccccc1N1CCN(CCc2cccc(OCCCCCCCCOc3cccc(CCN4CCN(c5ccccc5OC)CC4)c3)c2)CC1
4 | 0.0285 | 0.0009 | COc1ccccc1N1CCN(CCc2cccc(OCCCCOc3cccc(CCN4CCN(c5ccccc5OC)CC4)c3)c2)CC1
5 | 0.258 | 0.0283 | COc1ccccc1N1CCN(CCc2cccc(OCCCCCCCCCCOc3cccc(CCN4CCN(c5ccccc5OC)CC4)c3)c2)CC1
6 | – | 0.253 | COc1ccccc1N1CCN(CCc2cccc(OCCCCCCCCCCCCOc3cccc(CCN4CCN(c5ccccc5OC)CC4)c3)c2)CC1
7 | 0.037 | 0.00062 | COc1ccccc1N1CCN(CCc2cccc(OCCOCCOc3cccc(CCN4CCN(c5ccccc5OC)CC4)c3)c2)CC1
8 | 0.12 | 0.00174 | COc1ccccc1N1CCN(CCc2cccc(OCCCCCOc3cccc(CCN4CCN(c5ccccc5OC)CC4)c3)c2)CC1
9 | 0.043 | 0.00274 | COc1ccccc1N1CCN(CCc2cccc(OC(=O)COCC(=O)Oc3cccc(CCN4CCN(c5ccccc5OC)CC4)c3)c2)CC1
10 | 0.0426 | 0.0016 | COc1ccccc1N1CCN(CCc2cccc(OCCCCCCOc3cccc(CCN4CCN(c5ccccc5OC)CC4)c3)c2)CC1
